Assay [1] concerns the target Sigma non-opioid intracellular receptor 1 (Rattus norvegicus, UniProt Q9R0C9). The experiment in a line: Displacement of [3H](+)-pentazocine from sigma1 receptor in rat liver membrane by liquid scintillation counting. The format is cell membranes. (Loss of bound radioactivity is the signal in a displacement assay; it reports binding, not function.)
Assay [2] is described as follows: Displacement of [3H]DTG from sigma2 receptor in rat liver membrane by liquid scintillation counting. The format is cell membranes. The essentials:
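Rat liver homogenate (150 μg) incubated 120 min at room temperature with 3 nM [3H]DTG in 50 mM Tris-HCl pH 8.0. σ1 sites masked with 100 nM (+)-pentazocine; nonspecific binding with 10 μM haloperidol. At least 11 ligand concentrations, 0.1% final DMSO. Filtration on PEI-soaked GF/B filters. IC50 and nH from four-parameter fit, 2–4 determinations in duplicate, mean ± SEM.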

The structures appear in SMILES notation. pKi: −log10 of the molar value.

Chain of Sigma non-opioid intracellular receptor 1 (Q9R0C9 whole entry): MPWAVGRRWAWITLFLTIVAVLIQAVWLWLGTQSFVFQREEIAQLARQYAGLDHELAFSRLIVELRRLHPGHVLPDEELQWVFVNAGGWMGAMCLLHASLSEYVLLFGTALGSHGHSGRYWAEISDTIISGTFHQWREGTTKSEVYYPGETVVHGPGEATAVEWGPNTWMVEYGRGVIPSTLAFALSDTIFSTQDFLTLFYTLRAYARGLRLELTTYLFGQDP

Usually pKi stands for −log10 of the Ki, conventionally taken in molar units. A high value points to a low Ki. In the case of `Cc1ccccc1CN1CCC(Cn2c(=O)oc3ccccc32)CC1`, the pKi in assay [1] was 7.53.
The molecule `Cc1ccc(CN2CCC(Cn3c(=O)oc4ccccc43)CC2)cc1` gave a pKi in assay [1] of 8.51.
With `Cc1ccc(CN(C)CCCn2c(=O)oc3ccccc32)cc1`, the pKi in assay [1] is 6.06; in assay [2], 6.00.
The like results for `COc1ccccc1CN(C)CCCn1c(=O)oc2ccccc21` were, in that order, 5.71 and 6.72.
In the case of `COc1ccc(CN(C)CCCn2c(=O)oc3ccccc32)cc1`, the pKi in assay [1] was 7.08; in assay [2], 5.58.
Taken in the same sequence, the figures for `Cc1ccc(CN(C)CCCCn2c(=O)oc3ccccc32)cc1` were 7.01 and 7.64.
Consider `CN(CCCn1c(=O)oc2ccccc21)Cc1ccccc1Cl`, for which the pKi in assay [1] was 5.60; in assay [2], 6.34.
The molecule `Cc1ccc(CN2CCC(C(=O)Nc3ccccc3)CC2)cc1` showed a pKi in assay [1] of 6.98.
Consider `CN(CCCCn1c(=O)oc2ccccc21)Cc1ccccc1Cl`, for which the pKi in assay [1] was 6.07; in assay [2], 7.43.
For the molecule `CN(CCCCn1c(=O)oc2ccccc21)Cc1ccc(Cl)cc1`, the pKi in assay [2] was 7.44.
With `CN(CCCCn1c(=O)oc2ccccc21)Cc1cccc(Cl)c1`, the pKi in assay [1] is 6.52.
`O=C(Nc1ccccc1)C1CCN(Cc2ccccc2)CC1` showed a negative logarithm of the Ki (pKi) in assay [1] of 7.32. This pKi lies 0.80 log units higher than the previous one.
Take `CN(CCCn1c(=O)oc2ccccc21)Cc1cccc(Cl)c1`: the values for the pKi in assay [1] and in assay [2] were 5.49 and 5.95, respectively.
For `CN(CCCCn1c(=O)oc2ccccc21)Cc1ccccc1`, the pKi in assay [2] was 6.92.
With `COc1ccc(CN(C)CCCCn2c(=O)oc3ccccc32)cc1`, the pKi in assay [1] and in assay [2] was 7.68 throughout.
With `O=C(Nc1ccccc1)C1CCN(Cc2ccc(Cl)cc2)CC1`, in assay [1], the pKi is 7.35.
On to `COc1ccccc1CN(C)CCCCn1c(=O)oc2ccccc21`, for which, in assay [1], the pKi is 6.23.
Take `CN(CCCn1c(=O)oc2ccccc21)Cc1ccc(Cl)cc1`: the pKi in assay [2] was 6.34.
The molecule `Cc1ccc(CN2CCC(C(=O)NCc3ccccc3)CC2)cc1` had a pKi in assay [1] of 7.16.
As to `Cc1ccc(CN(C)CCCCn2c(=O)oc3ccccc32)c(C)c1`, the results for the pKi in assay [1] and in assay [2] were 6.62 and 8.16, respectively.
Regarding `Cc1cccc(CN(C)CCCCn2c(=O)oc3ccccc32)c1`, the pKi in assay [1] was 6.99; in assay [2] it was 7.50.
Taken in the same sequence, the figures for `Cc1cccc(CN(C)CCCn2c(=O)oc3ccccc32)c1` were 5.74 and 5.57.
As to `CN(CCCn1c(=O)oc2ccccc21)Cc1ccccc1`, in assay [2], the pKi is 5.95.
For `Cc1ccccc1CN(C)CCCn1c(=O)oc2ccccc21`, the pKi in assay [1] is 6.05; in assay [2], 5.87.
The like results for `COc1cccc(CN(C)CCCn2c(=O)oc3ccccc32)c1` were, in that order, 5.07 and 5.67.
The like results for `Cc1ccc(CN(C)CCCn2c(=O)oc3ccccc32)c(C)c1` were, in that order, 5.74 and 5.69.
The like results for `COc1cccc(CN(C)CCCCn2c(=O)oc3ccccc32)c1` were, in that order, 6.53 and 6.73.
Consider `CC(C)=CCN1CC[C@]2(C)c3cc(O)ccc3C[C@H]1[C@H]2C` [(+)-PENTAZOCINE], for which, in assay [2], the pKi was 6.49.
Consider `Cc1ccccc1NC(=N)Nc1ccccc1C` [DITOLYLGUANIDINE], for which the pKi in assay [2] was 6.89.
On the same count and under the same terms, for `O=C(CCCN1CCC(O)(c2ccc(Cl)cc2)CC1)c1ccc(F)cc1` [HALOPERIDOL] the value was 6.63.

Source of the values: ChEMBL document CHEMBL1152436, “Synthesis, biological evaluation, and three-dimensional in silico pharmacophore model for sigma(1) receptor ligands based on a series of substituted benzo[d]oxazol-2(3H)-one derivatives” (J Med Chem, 2009).
